ChEMBL document CHEMBL1123441, “Carrier-linked primaquine in the chemotherapy of malaria” (J Med Chem, 1986)
Values joined by “and” are separate entries in the source; they are usually repeats but may differ in a detail not shown here. Equal values may be shown once.

Tests used:
Mus musculus [1] = organism: Mus musculus; test: Compound is evaluated for therapeutic efficacy; type: ADME, organism-based; conditions: in vivo
Outline: (§1)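 Female A/J mice (~20 g, groups of 6–8) inoculated via tail vein with 10^4 Plasmodium berghei sporozoites. Drug, conjugate or carrier alone in 0.5 mL PBS given intravenously 2–3 h later; doses as mg primaquine base/kg. Giemsa-stained thin blood smears were read up to day 12, and mice without parasitemia by day 12 were scored cured. An untreated control group was run per experiment. CPD50 came from probit-transformed dose–response data, with results pooled from at least two experiments.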

[2] = (§2) Compound is evaluated for acute lethal toxicity by intravenous administration; type: organism-based; conditions: mouse, in vivo
Outline: (§3)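 Noninfected mice in groups of eight, given a single intravenous injection of varying doses (mg primaquine base/kg) of free or protein-coupled drug. Highest conjugate dose was limited by solubility.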

Mus musculus [3] = test: as §2; type: organism-based; conditions: in vivo; outline: as §3
Mus musculus [4] = test: Free and protein-conjugated compound is evaluated for curative effect, at the 11 mg/kg; type: functional; outline: as §1
Mus musculus [5] = test: Free and protein-conjugated compound is evaluated for curative effect, at the 14.5 mg/kg; type: functional; outline: as §1
Mus musculus [6] = test: Free and protein-conjugated compound is evaluated for curative effect, at the 7 mg/kg; type: functional; outline: as §1
Mus musculus [7] = test: Free and protein-conjugated compound is evaluated for curative effect, at the 8 mg/kg; type: functional; outline: as §1
Mus musculus [8] = test: Free and protein-conjugated compound is evaluated for curative effect, at the 9.5 mg/kg; type: functional; outline: as §1
[9] = Ratio of LD50 (lethal toxicity in mice) to that of CPD50 (therapeutic efficacy); type: organism-based; conditions: mouse, in vivo
Outline: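 Therapeutic index as LD50/CPD50 (mg primaquine base/kg). LD50 came from probit analysis of deaths after intravenous dosing of noninfected mice, groups of eight. CPD50 came from probit analysis of cure (no parasitemia by day 12) in A/J mice given intravenous drug 2–3 h after intravenous inoculation of 10^4 P. berghei sporozoites.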

In the case of `COc1cc(NC(C)CCCN)c2ncccc2c1` (centres undefined) [PRIMAQUINE], the CPD50 (Mus musculus [1]) is reported as 13 mg/kg and 20 mg/kg, the LD50 [2] is reported as 16 mg/kg and the LD10 (Mus musculus [3]) is reported as 13 mg/kg. The Cure (Mus musculus [4]) was 20%, the Cure (Mus musculus [5]) was 69% and the Cure (Mus musculus [6]) was 0%. For the same compound, the Cure (Mus musculus [7]) was 13%, the Cure (Mus musculus [8]) was 13% and the selectivity ratio [9] was 1.2.
